Reference: publication PMC7938327 (Journal of medicinal chemistry, 2017)
“Also recorded” adds a separate entry of the source.

How the values were obtained:
[1] = molecular target: T1, human recombinant ATX (Homo sapiens, UniProt Q13822); assay: ATX nucleotide pyrophosphatase activity, pNP-TMP hydrolysis; assay type: biochemical; conditions: 1 mM pNP-TMP, 4 nM ATX, compound 0 to 1 μM
In short: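 Human recombinant FLAG-tagged ATX was expressed in Sf9 insect cells and purified on anti-FLAG resin. Absorbance at 405 nm was read every 2 min for 1 h.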

[2] = molecular target: T1, human recombinant ATX; assay: ATX lysophospholipase D activity, FS-3 hydrolysis; assay type: biochemical; conditions: for ATX inhibitory activity (in words): FS-3 substrate; for mechanism: FS-3 0 to 10 μM, inhibitor 0, 0.5 × IC50 or 2 × IC50, best global fit
[3] = In vitro stability in 4T1 cell culture by LC-MS; assay type: in vitro ADME, mouse; conditions: 40 h of exposure to 4T1 cells
[4] = system: A2058 human melanoma cells; assay: ATX-mediated in vitro invasion assay; assay type: cell-based; conditions: exogenous LPC and recombinant ATX; for inhibition of A2058 cell invasion, screen at 10 μM: compared with 30; for inhibition of A2058 cell invasion (in words): dose–response
[5] = molecular target: LPA1 (Homo sapiens, UniProt Q92633); assay: LPA-mediated Ca2+ mobilization, LPA1 RH7777 cells; assay type: cell-based; conditions: LPA1-elicited Ca2+ responses
LPA1, sequence (Q92633 whole entry, species assumed): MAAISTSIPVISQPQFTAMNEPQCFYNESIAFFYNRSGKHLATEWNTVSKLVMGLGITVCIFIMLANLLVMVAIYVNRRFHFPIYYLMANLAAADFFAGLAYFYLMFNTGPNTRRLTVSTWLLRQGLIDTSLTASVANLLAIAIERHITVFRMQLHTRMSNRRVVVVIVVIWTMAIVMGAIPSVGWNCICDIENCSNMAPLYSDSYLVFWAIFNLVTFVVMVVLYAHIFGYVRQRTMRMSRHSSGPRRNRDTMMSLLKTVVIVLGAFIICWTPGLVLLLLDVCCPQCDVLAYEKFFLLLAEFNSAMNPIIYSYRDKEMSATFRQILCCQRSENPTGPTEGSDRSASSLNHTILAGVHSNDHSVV
In short: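 Rat hepatoma RH7777 cells stably expressing LPA1 were seeded at 5 × 10^4 per well on poly-L-lysine, left overnight, then serum-deprived 4 h in HEPES-Krebs buffer pH 7.4. Cells were loaded 30 min with 4.5 μg/mL Fura-2AM plus 0.45% Pluronic F-127. […] The 340/510 and 380/510 nm ratio was read every 3.42 s for 70 s, normalized to LPA Emax, and fitted by variable-slope regression for IC50.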

[6] = system: 4T1-TaxR cancer stem-like cells (mammospheres); assay: 4T1-TaxR mammosphere viability with paclitaxel; assay type: cell-based, mouse

| pNP-TMP inhibition [1] | ATX inhibitory activity (in words) [2] | Molecule | further results |
| --- | --- | --- | --- |
| none | – | O=C(Nc1cccc(F)c1)c1cc(S(=O)(=O)N2CCOCC2)c(Cl)cc1Cl [Compound 3, 2,4-Dichloro-N-(3-fluorophenyl)-5-(morpholinosulfonyl)-benzamide] | mechanism [2]: competitive; in vitro stability (in words) [3]: significant stability |
| none | – | O=C(Nc1ccc(F)c(F)c1)c1cc(S(=O)(=O)N2CCOCC2)c(Cl)cc1Cl [Compound 3a, 2,4-Dichloro-N-(3,4-difluorophenyl)-5-(morpholinosulfonyl)-benzamide] | inhibition of A2058 cell invasion, screen at 10 μM [4]: as effective as 30; inhibition of A2058 cell invasion (in words) [4]: inhibit ATX-dependent invasion; also recorded: dose dependently decreased A2058 cell invasion; fold IC50 improvement relative to parent compound 3 ([2]; ATX, FS-3): 4 fold; mechanism [2]: competitive |
| none | poorly active | O=C(Nc1c(F)c(F)c(F)c(F)c1F)c1cc(S(=O)(=O)N2CCOCC2)c(Cl)cc1Cl [Compound 3c, 2,4-Dichloro-5-(morpholinosulfonyl)-N-(perfluorophenyl)-benzamide] | – |
| none | poorly active | O=C(Nc1cc(Cl)c(Cl)c(Cl)c1)c1cc(S(=O)(=O)N2CCOCC2)c(Cl)cc1Cl [Compound 3d, 2,4-Dichloro-5-(morpholinosulfonyl)-N-(3,4,5-trichlorophenyl)-benzamide] | – |
| none | poorly active | COc1cc(NC(=O)c2cc(S(=O)(=O)N3CCOCC3)c(Cl)cc2Cl)cc(OC)c1OC [Compound 3e, 2,4-Dichloro-5-(morpholinosulfonyl)-N-(3,4,5-trimethoxyphenyl)-benzamide] | – |
| none | – | O=C(Nc1cc(Cl)c(F)c(Cl)c1)c1cc(S(=O)(=O)N2CCOCC2)c(Cl)cc1Cl [Compound 3g, 2,4-Dichloro-N-(3,5-dichloro-4-fluorophenyl)-5-(morpholinosulfonyl)benzamide] | antagonist activity at LPA1 (in words) [5]: exhibited antagonist activity; also recorded: effective in antagonizing LPA1-elicited Ca^2+ responses; fold higher potency of 3g over 3f ([2]; ATX, FS-3): 2 fold; mechanism [2]: competitive |
| none | – | N#Cc1c(F)cc(NC(=O)c2cc(S(=O)(=O)N3CCOCC3)c(Cl)cc2Cl)cc1F [Compound 3h, 2,4-Dichloro-N-(4-cyano-3,5-difluorophenyl)-5-(morpholinosulfonyl)benzamide] | – |
| none | – | COC(=O)c1c(F)cc(NC(=O)c2cc(S(=O)(=O)N3CCOCC3)c(Cl)cc2Cl)cc1F [Compound 3i, Methyl 4-(2,4-Dichloro-5-(morpholinosulfonyl)benzamido)-2,6-difluorobenzoate] | – |
| none | – | O=C(Nc1cc(F)c(F)c(F)c1Br)c1cc(S(=O)(=O)N2CCOCC2)c(Cl)cc1Cl [Compound 5, N-(2-Bromo-3,4,5-trifluorophenyl)-2,4-dichloro-5-(morpholinosulfonyl)benzamide] | – |
| none | failed to inhibit ATX | O=S(=O)(c1cc(-c2nc3cccc(F)c3o2)c(Cl)cc1Cl)N1CCOCC1 [Compound 7, 2-(2,4-Dichloro-5-(morpholinosulfonyl)phenyl)-7-fluorobenzo[d]-oxazole] | – |
| none | failed to inhibit ATX | O=S(=O)(c1cc(-c2nc3cc(F)c(F)cc3[nH]2)c(Cl)cc1Cl)N1CCOCC1 [Compound 8, 4-((2,4-Dichloro-5-(5,6-difluoro-1H-benzo[d]imidazol-2-yl)-phenyl)sulfonyl)-morpholine] | – |
| none | only very weak potency | CN(C(=O)c1cc(S(=O)(=O)N2CCOCC2)c(Cl)cc1Cl)c1cccc(F)c1 [Compound 9, 2,4-Dichloro-N-(3-fluorophenyl)-N-methyl-5-(morpholinosulfonyl)benzamide] | – |
| none | inactive | O=S(=O)(c1cc(CNc2ccc(F)c(F)c2)c(Cl)cc1Cl)N1CCOCC1 [Compound 10, N-(2,4-Dichloro-5-(morpholinosulfonyl)benzyl)-3,4-difluoroani-line] | – |
| none | – | O=S(=O)(c1cc(CNc2cc(F)c(F)c(F)c2)c(Cl)cc1Cl)N1CCOCC1 [Compound 11, N-(2,4-Dichloro-5-(morpholinosulfonyl)benzyl)-3,4,5-trifluoroani-line] | – |
| none | lost their ATX inhibitory activity | O=S(=O)(Nc1cc(S(=O)(=O)N2CCOCC2)c(Cl)cc1Cl)c1cccc(F)c1 [Compound 19] | – |
| none | lost their ATX inhibitory activity | O=S(=O)(c1cc(N(S(=O)(=O)c2cccc(F)c2)S(=O)(=O)c2cccc(F)c2)c(Cl)cc1Cl)N1CCOCC1 [Compound 20] | – |
| none | lost their ATX inhibitory activity | O=S(=O)(Nc1cccc(F)c1)c1cc(S(=O)(=O)N2CCOCC2)c(Cl)cc1Cl [Compound 22, 2,4-Dichloro-N-(3-fluorophenyl)-5-(morpholinosulfonyl)-benzenesulfonamide] | – |
| none | lost their ATX inhibitory activity | O=S(=O)(Nc1cc(F)c(F)c(F)c1)c1cc(S(=O)(=O)N2CCOCC2)c(Cl)cc1Cl [Compound 23, 2,4-Dichloro-5-(morpholinosulfonyl)-N-(3,4,5-trifluorophenyl)-benzenesulfonamide] | – |
| none | completely lost ATX inhibitory activity | O=C(Nc1cc(F)c(F)c(F)c1)c1cc(NN2CCOCC2)c(Cl)cc1Cl [Compound 25, 2,4-Dichloro-5-(morpholinoamino)-N-(3,4,5-trifluorophenyl)-benzamide] | – |
| none | – | CS(=O)(=O)N(C(=O)c1cc(NN2CCOCC2)c(Cl)cc1Cl)c1cc(F)c(F)c(F)c1 [Compound 26a, 2,4-Dichloro-N-(methylsulfonyl)-5-(morpholinoamino)-N-(3,4,5-trifluorophenyl)-benzamide] | – |
| none | – | CN1CCN(S(=O)(=O)c2cc(C(=O)Nc3cc(F)c(F)c(F)c3)c(Cl)cc2Cl)CC1 [Compound 28a, 2,4-Dichloro-5-((4-methylpiperazin-1-yl)sulfonyl)-N-(3,4,5-trifluorophenyl)-benzamide] | – |
| none | – | CN1CCN(S(=O)(=O)c2cc(C(=O)Nc3cc(Cl)c(F)c(Cl)c3)c(Cl)cc2Cl)CC1 [Compound 28b, 2,4-Dichloro-N-(3,5-dichloro-4-fluorophenyl)-5-((4-methylpiperazin-1-yl)sulfonyl)benzamide] | – |
| none | – | CN1CCN(S(=O)(=O)c2cc(C(=S)Nc3cc(Cl)c(F)c(Cl)c3)c(Cl)cc2Cl)CC1 [Compound 29, 2,4-Dichloro-N-(3,5-dichloro-4-fluorophenyl)-5-((4-methylpipera-zin-1-yl)sulfonyl)-benzothioamide] | – |
| – | – | CCCCCCCCCCCCCCCc1ccc(CP(=O)(O)O)cc1 [compound 30, (4-pentadecylbenzyl)phosphonic acid, reference compound] | resensitization of cancer stem-like cells to PT (in words) ([6]; 4T1-TaxR cells): effectively resensitized; further reduction of cell viability compared to PT alone ([6]; 4T1-TaxR mammospheres, PT 100 nM, compound 5 μM, 3 days): 25–30% |

| Molecule | pNP-TMP inhibition [1] | ATX inhibitory activity (in words) [2] | further results |
| --- | --- | --- | --- |
| 4-(2,4-Dichloro-5-(morpholinosulfonyl)benzamido)-2,6-difluoro-benzoic Acid [Compound 4] | none | inactive | – |
| O=S(=O)(c1cc(C(=S)Nc2cccc(F)c2)c(Cl)cc1Cl)N1CCOCC1 [Compound 12, 2,4-Dichloro-N-(3-fluorophenyl)-5-(morpholinosulfonyl)-benzothioamide] | none | retained similar inhibitory activity as the amide analogues | – |
| O=S(=O)(c1cc(C(=S)Nc2ccc(F)c(F)c2)c(Cl)cc1Cl)N1CCOCC1 [Compound 13, 2,4-Dichloro-N-(3,4-difluorophenyl)-5-(morpholinosulfonyl)-benzothioamide] | none | retained similar inhibitory activity as the amide analogues | – |
| O=S(=O)(c1cc(C(=S)Nc2cc(F)c(F)c(F)c2)c(Cl)cc1Cl)N1CCOCC1 [Compound 14, 2,4-Dichloro-5-(morpholinosulfonyl)-N-(3,4,5-trifluorophenyl)-benzothioamide] | none | retained similar inhibitory activity as the amide analogues | inhibition of A2058 cell invasion, screen at 10 μM [4]: as effective as 30; inhibition of A2058 cell invasion (in words) [4]: inhibit ATX-dependent invasion; also recorded: dose dependently decreased A2058 cell invasion; fold IC50 improvement relative to parent compound 3 ([2]; ATX, FS-3): 3 fold; mechanism [2]: competitive; in vitro stability (in words) [3]: significant stability |
| O=S(=O)(c1cc(C(=S)Nc2cc(Cl)c(F)c(Cl)c2)c(Cl)cc1Cl)N1CCOCC1 [Compound 15, 2,4-Dichloro-N-(3,5-dichloro-4-fluorophenyl)-5-(morpholinosulfonyl)-benzothioamide] | none | retained similar inhibitory activity as the amide analogues | – |
